As a reminder, the Ki is a dissociation constant, usually derived from enzyme kinetics or from competition with a known ligand. In general, IC50 refers to the concentration needed to halve the response being measured. Low values mean inhibition by little substance, high ones a need for much substance.

Test [1] addresses Carbonic anhydrase 1 (Homo sapiens, UniProt P00915). Nature of the test: Inhibition of recombinant human carbonic anhydrase 1 by stopped flow CO2 hydration assay.
The target in test [2] is Carbonic anhydrase 9 (Homo sapiens, UniProt Q16790).
Test [3] concerns MDA-MB-231. Description: Antiproliferative activity against human MDA-MB-231 cells after 48 hrs under hypoxic condition by MTT assay. The test is classed as functional, cell-based. Conditions: MDA-MB-231, 48 h. The gist of the method: (§1)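 MCF-7 and MDA-MB-231 cells (ATCC) grown in DMEM with 10% heat-inactivated FBS, 1% L-glutamine (2.5 mM), 10 mM HEPES, 50 μg/mL gentamycin and 100 μM CoCl2 as hypoxia inducer, 37 C, 5% CO2. MTT read-out after 48 h exposure. IC50 is the concentration giving 50% growth inhibition relative to untreated controls, mean ± S.D. of three separate experiments.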
In general terms: Formazan colour is commonly taken as a measure of viable cells.

The subject of test [4] is MCF7. Nature of the test: Antiproliferative activity against human MCF7 cells after 48 hrs under hypoxic condition by MTT assay. It is filed as functional, cell-based. Conditions: MCF7, 48 h. The gist of the method: as §1
For test [5], the target named is Vascular endothelial growth factor receptor 2 (Homo sapiens, UniProt P35968).
Vascular endothelial growth factor receptor 2, sequence (P35968 whole entry): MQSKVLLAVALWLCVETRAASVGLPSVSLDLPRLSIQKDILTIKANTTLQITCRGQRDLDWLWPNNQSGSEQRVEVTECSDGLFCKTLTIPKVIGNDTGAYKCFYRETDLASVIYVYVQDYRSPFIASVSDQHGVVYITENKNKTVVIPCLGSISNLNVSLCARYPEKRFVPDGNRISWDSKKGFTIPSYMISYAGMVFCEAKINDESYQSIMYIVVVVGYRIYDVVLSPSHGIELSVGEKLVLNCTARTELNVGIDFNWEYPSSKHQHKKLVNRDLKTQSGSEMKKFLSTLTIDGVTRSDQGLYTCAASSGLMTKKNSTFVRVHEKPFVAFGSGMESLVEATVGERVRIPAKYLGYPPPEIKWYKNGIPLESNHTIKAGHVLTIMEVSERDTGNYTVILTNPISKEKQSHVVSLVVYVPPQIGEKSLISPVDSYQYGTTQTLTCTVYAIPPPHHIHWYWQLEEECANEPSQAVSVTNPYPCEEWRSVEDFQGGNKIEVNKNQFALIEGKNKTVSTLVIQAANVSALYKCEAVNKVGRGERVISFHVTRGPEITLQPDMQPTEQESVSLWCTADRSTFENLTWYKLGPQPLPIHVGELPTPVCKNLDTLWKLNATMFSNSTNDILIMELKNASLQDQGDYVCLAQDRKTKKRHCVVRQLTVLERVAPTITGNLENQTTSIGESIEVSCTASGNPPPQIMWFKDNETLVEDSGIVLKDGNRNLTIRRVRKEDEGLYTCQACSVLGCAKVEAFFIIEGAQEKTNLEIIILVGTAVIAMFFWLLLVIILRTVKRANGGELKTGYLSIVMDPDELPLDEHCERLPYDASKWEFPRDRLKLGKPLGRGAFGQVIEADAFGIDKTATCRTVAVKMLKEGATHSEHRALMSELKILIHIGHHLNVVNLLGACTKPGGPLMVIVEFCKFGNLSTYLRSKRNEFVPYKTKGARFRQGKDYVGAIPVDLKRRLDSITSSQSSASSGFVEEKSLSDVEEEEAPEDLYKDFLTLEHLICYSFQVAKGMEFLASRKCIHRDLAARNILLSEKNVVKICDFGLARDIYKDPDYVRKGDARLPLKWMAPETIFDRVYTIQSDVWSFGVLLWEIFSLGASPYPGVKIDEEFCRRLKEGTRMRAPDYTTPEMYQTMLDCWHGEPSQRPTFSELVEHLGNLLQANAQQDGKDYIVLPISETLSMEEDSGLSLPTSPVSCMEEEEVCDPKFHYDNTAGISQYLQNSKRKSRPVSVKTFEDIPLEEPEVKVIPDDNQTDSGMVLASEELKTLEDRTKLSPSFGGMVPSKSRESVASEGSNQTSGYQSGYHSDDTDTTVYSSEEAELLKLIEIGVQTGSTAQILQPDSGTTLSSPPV
Test [6] has as its system MDA-MB-231. Description: Induction of apoptosis in human MDA-MB-231 cells assessed as early apoptotic cells after 24 hrs by Annexin V-FITC/propidium iodide staining based flow cytometry (reference value: 0.77%). It is filed as functional. (In general: In flow cytometry, cells or beads pass a laser one at a time.)
The test system of test [7] is MDA-MB-231. Description: Induction of apoptosis in human MDA-MB-231 cells assessed as late apoptotic cells after 24 hrs by Annexin V-FITC/propidium iodide staining based flow cytometry (reference value: 0.26%). It is filed as functional.
The test system of test [8] is MDA-MB-231. Description: Induction of apoptosis in human MDA-MB-231 cells assessed as necrotic cells after 24 hrs by Annexin V-FITC/propidium iodide staining based flow cytometry (reference value: 0.51%). It is filed as functional.

Carbonic anhydrase 1, sequence (P00915 whole entry): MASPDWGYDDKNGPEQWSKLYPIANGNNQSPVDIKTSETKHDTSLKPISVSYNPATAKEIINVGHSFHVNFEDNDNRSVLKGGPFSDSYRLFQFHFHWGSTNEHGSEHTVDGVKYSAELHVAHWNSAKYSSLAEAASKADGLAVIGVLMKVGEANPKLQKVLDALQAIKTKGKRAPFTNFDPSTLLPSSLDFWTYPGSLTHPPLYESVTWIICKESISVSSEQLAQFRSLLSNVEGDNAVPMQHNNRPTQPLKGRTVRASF

For the molecule `N#Cc1ccc(CN2C(=O)/C(=N\c3ccc(NC(=O)Nc4ccc(S(N)(=O)=O)cc4)cc3)c3cc(Br)ccc32)cc1`, the inhibition constant (Ki) in test [1] was 5840 nM; in test [2], 36.9 nM.
On to `CN1C(=O)/C(=N\c2ccc(NC(=O)Nc3ccc(S(N)(=O)=O)cc3)cc2)c2ccccc21`, for which the Ki in test [1] came out at 898 nM; in test [2], 25.1 nM.
Taken in the same sequence, the figures for `N#Cc1ccc(CN2C(=O)/C(=N\c3ccc(NC(=O)Nc4ccc(S(N)(=O)=O)cc4)cc3)c3cc(Cl)ccc32)cc1` were 8290 nM and 34.7 nM.
For `NS(=O)(=O)c1ccc(NC(=O)Nc2ccc(/N=C3\C(=O)N(Cc4cccc(F)c4)c4ccccc43)cc2)cc1` the same measures were 2070 nM and 54.5 nM.
For `NS(=O)(=O)c1ccc(NC(=O)Nc2ccc(/N=C3\C(=O)N(Cc4ccccc4)c4ccccc43)cc2)cc1` the same measures were 641 nM and 73.2 nM.
Consider `NS(=O)(=O)c1ccc(NC(=O)Nc2ccc(/N=C3\C(=O)N(Cc4cccc(F)c4)c4ccc(Br)cc43)cc2)cc1`, for which the Ki was 4700 nM in test [1] and 61.2 nM in test [2].
For `CCCN1C(=O)/C(=N\c2ccc(NC(=O)Nc3ccc(S(N)(=O)=O)cc3)cc2)c2ccccc21` the same measures were 939 nM and 19.6 nM.
For `Cc1ccc(CN2C(=O)/C(=N\c3ccc(NC(=O)Nc4ccc(S(N)(=O)=O)cc4)cc3)c3cc(Br)ccc32)cc1` the same measures were 4640 nM and 26.4 nM.
Taken in the same sequence, the figures for `NS(=O)(=O)c1ccc(NC(=O)Nc2ccc(/N=C3\C(=O)N(Cc4ccccc4)c4ccc(Br)cc43)cc2)cc1` were 5890 nM and 41.2 nM.
In the case of `Cc1ccc(CN2C(=O)/C(=N\c3ccc(NC(=O)Nc4ccc(S(N)(=O)=O)cc4)cc3)c3cc(Cl)ccc32)cc1`, the results for the Ki in test [1] and in test [2] were 6150 nM and 43 nM, respectively.
The molecule `COc1cccc2c1C(=O)c1c(O)c3c(c(O)c1C2=O)C[C@@](O)(C(=O)CO)C[C@@H]3O[C@H]1C[C@H](N)[C@H](O)[C@H](C)O1` [DOXORUBICIN] displayed an IC50 in test [3] of 8500 nM.
With `Cc1ccc(CN2C(=O)/C(=N\c3ccc(NC(=O)Nc4ccc(S(N)(=O)=O)cc4)cc3)c3ccccc32)cc1`, the Ki was 6570 nM in test [1] and 4.7 nM in test [2]. Besides, the values for the IC50 in test [3], in test [4] and in test [5] were 48900 nM, 11800 nM and 462 nM, respectively.
Consider `NS(=O)(=O)c1ccc(NC(=O)Nc2ccc(/N=C3\C(=O)N(Cc4cccc(F)c4)c4ccc(Cl)cc43)cc2)cc1`, for which the Ki in test [1] is 5100 nM; in test [2], 58.8 nM.
As to `NS(=O)(=O)c1ccc(NC(=O)Nc2ccc(/N=C3\C(=O)N(Cc4ccccc4)c4ccc(Cl)cc43)cc2)cc1`, the values for the Ki in test [1] and in test [2] were 2500 nM and 86.1 nM, respectively.
`CN1C(=O)/C(=N\c2ccc(NC(=O)Nc3ccc(S(N)(=O)=O)cc3)cc2)c2cc(Cl)ccc21`: the results for the Ki in test [1] and in test [2] were 407 nM and 5.2 nM, respectively. Further, the results for the IC50 in test [3], in test [4] and in test [5] were 7430 nM, 12900 nM and 261 nM, respectively. Also, the Activity in test [6] was 7.28%; in test [7], 11.26%; in test [8] it was 2.47%.
Take `CCCN1C(=O)/C(=N\c2ccc(NC(=O)Nc3ccc(S(N)(=O)=O)cc3)cc2)c2cc(Cl)ccc21`: the Ki in test [1] is 607 nM; in test [2], 8.2 nM. Besides, the IC50 stood at 25600 nM in test [3], 7360 nM in test [4] and 384 nM in test [5].
Taken in the same sequence, the figures for `N#Cc1ccc(CN2C(=O)/C(=N\c3ccc(NC(=O)Nc4ccc(S(N)(=O)=O)cc4)cc3)c3ccccc32)cc1` were 2290 nM, 9.7 nM, 23200 nM, 5970 nM and 207 nM.
Regarding `CN1C(=O)/C(=N\c2ccc(NC(=O)Nc3ccc(S(N)(=O)=O)cc3)cc2)c2cc(Br)ccc21`, the Ki in test [1] amounted to 1960 nM; in test [2] it was 9.2 nM.
For `CCCN1C(=O)/C(=N\c2ccc(NC(=O)Nc3ccc(S(N)(=O)=O)cc3)cc2)c2cc(Br)ccc21` the same measures were 2960 nM and 26.7 nM.

These data come from ChEMBL document CHEMBL4382220, “Enhancement of the tail hydrophobic interactions within the carbonic anhydrase IX active site via structural extension: Design and synthesis of novel N-substituted isatins-SLC-0111 hybrids as carbonic anhydrase inhibitors and antitumor agents” (Eur J Med Chem, 2019).
